Measurements collected from several papers.
Protocols differ between the studies behind these lines.
PIK3CA E542K: Phosphatidylinositol 4,5-bisphosphate 3-kinase catalytic subunit alpha isoform (PIK3CA, Homo sapiens, UniProt P42336, E542K)
PIK3CA: Phosphatidylinositol 4,5-bisphosphate 3-kinase catalytic subunit alpha isoform (PIK3CA, Homo sapiens, UniProt P42336)
PIK3CA M1043I: Phosphatidylinositol 4,5-bisphosphate 3-kinase catalytic subunit alpha isoform (PIK3CA, Homo sapiens, UniProt P42336, M1043I)

`CO[C@@H]1[C@H](N(C)C(=O)c2ccccc2)C[C@H]2O[C@]1(C)n1c3ccccc3c3c4c(c5c6ccccc6n2c5c31)C(=O)NC4` has an inhibition of 0% (Phosphatidylinositol 4,5-bisphosphate 3-kinase catalytic subunit alpha isoform (PIK3CA, Homo sapiens, UniProt P42336, E545K); enzyme activity, inhibitor; 1 µM).
With `C1=C/COCc2cc(ccc2OCCN2CCCC2)Nc2nccc(n2)-c2cccc(c2)COC/1` the remaining binding was 60% (Phosphatidylinositol 4,5-bisphosphate 3-kinase catalytic subunit alpha isoform (PIK3CA, Homo sapiens, UniProt P42336, I800L); binding; 0.1 µM).
`C[C@H]1CC[C@H](n2c3cnccc3c3cnc(Nc4ccc5c(n4)CCN(C(=O)CO)C5)nc32)CC1` has a remaining signal of 100% (PIK3CA E542K; cell-free assay; 1 µM).
For `C=CC(=O)N1CCC([C@@H]2CCNc3c(C(N)=O)c(-c4ccc(Oc5ccccc5)cc4)nn32)CC1`, the inhibition was 0% (PIK3CA; enzyme activity, inhibitor; 1 µM).
The remaining binding of `Cc1ccc(NC(=O)c2ccnc(C(F)(F)F)c2)cc1-c1cc(OCCO)nc(N2CCOCC2)c1` is reported as 74% (Phosphatidylinositol 4,5-bisphosphate 3-kinase catalytic subunit alpha isoform (PIK3CA, Homo sapiens, UniProt P42336, H1047Y); binding; 1 µM).
`Cc1cc(O)c(-c2ccc([C@@H](C)CN(C)C)cc2)c2c1[nH]c(=O)c1sccc12` gave an inhibition of -4.62% (PIK3CA; enzyme activity, inhibitor; 0.1 µM).
For `C#Cc1cc(-c2cc(Nc3nc(N[C@@H](C)c4ccc(F)cn4)ncc3Cl)n[nH]2)ccc1C=O`, the inhibition was 7.89% (PIK3CA; enzyme activity, inhibitor; 0.2 µM).
With `CN1CCN(C(=O)c2ccc(NC(=O)Nc3ccc(N(C)c4ccnc(Nc5ccc(CS(C)(=O)=O)cc5)n4)cc3)cc2)CC1` the remaining binding was 100% (PIK3CA M1043I; binding; 1 µM).
For `CC#CC(=O)N1CCC[C@H]1c1nc(-c2ccc(C(=O)Nc3ccccn3)cc2)c2c(N)nccn12`, the inhibition was 38% (Phosphatidylinositol 4,5-bisphosphate 3-kinase catalytic subunit alpha isoform (PIK3CA, Homo sapiens, UniProt P42336, Q546K); enzyme activity, inhibitor; 1 µM).
The remaining binding of `COc1ccc2[nH]c3c4[nH]c5ccc(OC)cc5c4c4c(c3c2c1)C(=O)NC4=O` is reported as 92% (PIK3CA E542K; binding; 1 µM).
`CCCCC(=O)Nc1ccc(-c2ccc3ncn(CCC)c(=O)c3c2)cn1` has a remaining binding of 91% (PIK3CA M1043I; binding, competition with immobilised ligand; 0.5 µM).
`C=CC(=O)N1CCC[C@@H](n2nc(-c3ccc(Oc4ccccc4)cc3)c3c(N)ncnc32)C1` has an inhibition of 28% (Phosphatidylinositol 4,5-bisphosphate 3-kinase catalytic subunit alpha isoform (PIK3CA, Homo sapiens, UniProt P42336, C420R); enzyme activity, inhibitor; 1 µM).
